Results taken from ChEMBL document CHEMBL1124464, “Peripherally acting enkephalin analogues. 2. Polar tri- and tetrapeptides” (1989).
pEC50: −log10 of the molar value.

Experiments:
Type in all cases: functional
Cavia porcellus = species: Cavia porcellus; assay: Inhibition of electrically induced contractions on the guinea pig ileum; settings: read-out: ED50 (the source's name)
In short: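 Guinea pig ileum contractions evoked by coaxial stimulation at 0.1 Hz, 0.5-ms pulses, supramaximal voltage, recorded isometrically; dose-response curves built with 15-min washout between doses.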

Mus musculus [1] = assay: Antinociceptive activity of subcutaneously administered compound in acetic acid (AA) induced writhing mice; settings: sc
In short: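 Male TFW mice, groups of five to six, given drug subcutaneously (10 mL kg-1), then ip acetic acid 0.6% at 25 mL kg-1. Writhes counted for 5 min beginning 15 min after acetic acid. ED50 = dose reducing writhes 50% versus vehicle, by linear regression.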

Mus musculus [2] = assay: Antinociceptive activity of subcutaneously administered compound in phenyl-p-benzoquinone induced writhing mice; settings: Mus musculus, sc; read-out: ED50
In short: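 Groups of five to six female CD1 mice given drug subcutaneously (10 mL kg-1) 30 min before ip phenyl-p-benzoquinone 2.5 mg kg-1. Writhes (abdominal constrictions/hind-limb extensions) counted over 2.5 min from 10 min post-PBQ. ED50, the dose giving 50% fewer writhes than vehicle, from linear regression.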

Mus musculus [3] = assay: Antinociceptive activity of perorally administered compound (20 mg) in phenyl-p-benzoquinone induced writhing mice
In short: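 Female CD1 mice (Charles River), groups of five to six, dosed orally by blunt intragastric needle (10 mL kg-1) 30 min before ip PBQ at 2.5 mg kg-1. Abdominal constrictions/hind-limb extensions were counted over 2.5 min starting 10 min after PBQ. ED50 is the dose halving writhes versus vehicle, estimated by linear regression.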

Mus musculus [4] = assay: Antinociceptive activity in the hot plate test (central activity) in rodents, when compound administered subcutaneously at 50 mg
In short: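 Male CFLP mice (Hacking and Churchill), groups of five to six, dosed sc at 10 mL kg-1 and placed on a copper surface held at 55 °C. Signs of discomfort (paw licking/shaking, jumping) were scored, with a 30-s cut-off. ED50 is the dose doubling response latency versus vehicle, estimated by parallel-line probit analysis.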

Mus musculus [5] = species: Mus musculus; assay: Dose ratio in the presence and absence of the peripheral opioid antagonist in N-methyl-nalorphine in AA writhing mice
In short: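 Acetic acid (0.6%, ip) writhing in male TFW mice; N-methylnalorphine 11.5 mg kg-1 ip 20 min before subcutaneous agonist. Writhes counted 5 min from 15 min post-irritant. Dose ratio taken as the shift between parallel regression lines with and without antagonist.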

Mus musculus [6] = assay: Antinociceptive activity in the hot plate test (central activity) in rodents, when compound administered subcutaneously; settings: sc
In short: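 Male CFLP mice, groups of five to six, placed on a copper surface held at 55 °C; latency to paw licking/shaking or jumping recorded, 30-s cut-off. Drug given subcutaneously at 10 mL kg-1. ED50 = dose doubling response latency versus vehicle, by parallel-line probit analysis.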

Mus musculus [7] = assay: Antinociceptive activity of perorally administered compound in phenyl-p-benzoquinone induced writhing mice; settings: po
In short: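 Female CD1 mice, groups of five to six, dosed orally by blunt intragastric needle (10 mL kg-1) 30 min before ip phenyl-p-benzoquinone 2.5 mg kg-1. Abdominal constrictions/hind-limb extensions counted over 2.5 min starting 10 min after PBQ. ED50 = dose halving writhes versus vehicle, by linear regression.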

| SMILES | pEC50 (Cavia porcellus) | ED50 (Mus musculus [1]) [mg/kg] | ED50 (Mus musculus [2]) [mg/kg] | Inhibition (Mus musculus [3]) [%] | Inhibition (Mus musculus [4]) [%] | Ratio (Mus musculus [5]) | ED50 (Mus musculus [6]) [mg/kg] | ED50 (Mus musculus [7]) [mg/kg] |
| --- | --- | --- | --- | --- | --- | --- | --- | --- |
| CC(=O)O.CCN(CCc1ccc(Cl)c(Cl)c1)C(=O)CNC(=O)[C@@H](CCCN=C(N)N)NC(=O)[C@H](Cc1ccc(O)cc1)N=C(N)N | > 7.00 | 0.62 | 0.2 | 14 | 0 | 1 | – | – |
| CC(=O)O.CCN(CCc1ccco1)C(=O)CNC(=O)[C@@H](CCCN=C(N)N)NC(=O)[C@H](Cc1ccc(O)cc1)N=C(N)N | 7.96 | – | 0.32 | 10 | – | – | – | – |
| CC(=O)O.CCN(CCc1cccs1)C(=O)CNC(=O)[C@@H](CCCN=C(N)N)NC(=O)[C@H](Cc1ccc(O)cc1)N=C(N)N | 8.03 | – | 0.44 | 15 | – | – | 22.9 | – |
| CC(=O)O.CCN(CCc1ccc(F)cc1)C(=O)CNC(=O)[C@@H](CCCN=C(N)N)NC(=O)[C@H](Cc1ccc(O)cc1)N=C(N)N | 8.17 | 0.02 | 0.08 | – | – | 2.4 | 20 | 5.3 |
| CC(=O)O.CCN(Cc1ccc(-c2ccccc2)cc1)C(=O)CNC(=O)[C@@H](CCCN=C(N)N)NC(=O)[C@H](Cc1ccc(O)cc1)N=C(N)N | 6.49 | – | 2.3 | 0 | – | – | – | – |
| CC(=O)O.CCN(Cc1ccccc1F)C(=O)CNC(=O)[C@@H](CCCN=C(N)N)NC(=O)[C@H](Cc1ccc(O)cc1)N=C(N)N | 7.69 | 0.81 | 0.43 | 16 | – | 7.8 | 14.6 | – |
| CC(=O)O.CCN(CCc1cccc2ccccc12)C(=O)CNC(=O)[C@@H](CCCN=C(N)N)NC(=O)[C@H](Cc1ccc(O)cc1)N=C(N)N | 7.52 | – | 1.4 | 0 | 0 | – | – | – |
| NC(N)=NCCC[C@@H](NC(=O)[C@@H](N)Cc1ccc(O)cc1)C(=O)NCCSCCc1ccc([N+](=O)[O-])cc1 | 4.38 | – | – | – | – | – | – | – |
| CCN(CCc1ccccn1)C(=O)CNC(=O)[C@@H](CCCN=C(N)N)NC(=O)[C@@H](N)Cc1ccc(O)cc1 | 6.29 | – | – | – | – | – | – | – |
| CC(=O)O.CCN(CCc1ccc(C#N)cc1)C(=O)CNC(=O)[C@@H](CCCN=C(N)N)NC(=O)[C@@H](N)Cc1ccc(O)cc1 | 5.74 | 2.2 | – | – | – | 1.4 | – | – |
| CC(=O)O.CCN(C(=O)CNC(=O)[C@@H](CCCN=C(N)N)NC(=O)[C@@H](N)Cc1ccc(O)cc1)[C@@H](Cc1cccc(F)c1)C(N)=O | 7.60 | 0.04 | 0.08 | – | – | 2.2 | 1.7 | – |
| CC(=O)O.CN(C(=O)CNC(=O)[C@@H](CCCN=C(N)N)NC(=O)[C@@H](N)Cc1ccc(O)cc1)[C@@H](Cc1ccc([N+](=O)[O-])cc1)C(N)=O | 7.44 | 0.25 | – | – | – | 2.5 | – | – |
| CC(=O)O.CCN(C(=O)CNC(=O)[C@@H](CCCN=C(N)N)NC(=O)[C@@H](N)Cc1ccc(O)cc1)[C@@H](Cc1ccc(Cl)cc1)C(N)=O | 9.19 | 0.03 | – | – | – | 1.3 | – | – |
| CC(=O)O.CCN(C(=O)CNC(=O)[C@@H](CCCN=C(N)N)NC(=O)[C@@H](N)Cc1ccc(O)cc1)[C@@H](Cc1ccccc1F)C(N)=O | 9.41 | 0.0009 | 0.15 | – | – | 3.9 | 1.95 | 5.9 |
| CC(=O)O.CCN(C(=O)CNC(=O)[C@@H](CCCN=C(N)N)NC(=O)[C@@H](N)Cc1ccc(O)cc1)[C@@H](Cc1ccc(F)cc1)C(N)=O | 8.66 | 0.0006 | 0.13 | – | – | 2.3 | 1.6 | 7.9 |
| CC(=O)O.CCN(C(=O)CNC(=O)[C@@H](CCSC)NC(=O)[C@@H](N)Cc1ccc(O)cc1)[C@@H](Cc1ccc([N+](=O)[O-])cc1)C(N)=O | 8.92 | 0.0015 | – | – | – | 0.8 | – | – |
| CC(=O)O.CCN(C(=O)CNC(=O)[C@@H](CCCN=C(N)N)NC(=O)[C@@H](N)Cc1ccc(O)cc1)[C@@H](Cc1ccc(Cl)c(Cl)c1)C(N)=O | 9.10 | 0.008 | 1.79 | – | – | 9.7 | 38.2 | 29.2 |

| SMILES | pEC50 (Cavia porcellus) | ED50 (Mus musculus [1]) [mg/kg] | ED50 (Mus musculus [2]) [mg/kg] | Inhibition (Mus musculus [3]) [%] | Inhibition (Mus musculus [4]) [%] | Ratio (Mus musculus [5]) | ED50 (Mus musculus [6]) [mg/kg] | ED50 (Mus musculus [7]) [mg/kg] |
| --- | --- | --- | --- | --- | --- | --- | --- | --- |
| CC(=O)O.CCN(C(=O)CNC(=O)[C@@H](CCCN=C(N)N)NC(=O)[C@@H](N)Cc1ccc(O)cc1)[C@@H](Cc1ccc(C(F)(F)F)cc1)C(N)=O | 8.20 | 0.13 | – | – | – | 2.9 | 16.9 | – |
| CC(=O)O.CCN(C(=O)CNC(=O)[C@@H](CCCN=C(N)N)NC(=O)[C@@H](N)Cc1ccc(O)cc1)[C@@H](Cc1ccc([N+](=O)[O-])cc1)C(N)=O | 8.28 | 0.05 | 0.06 | – | – | 3.4 | 0.54 | 13.9 |
| CC(=O)O.CCN(C(=O)CNC(=O)[C@@H](CCCN=C(N)N)NC(=O)[C@H](Cc1ccc(O)cc1)N=C(N)N)[C@@H](Cc1ccc([N+](=O)[O-])cc1)C(N)=O | 8.41 | 0.009 | 0.005 | – | – | 5.1 | 0.34 | 1.9 |
| CC(=O)O.CCN(C(=O)CNC(=O)[C@@H](CCCN=C(N)N)NC(=O)[C@H](Cc1ccc(O)cc1)N=C(N)N)[C@@H](Cc1ccc(F)cc1)C(N)=O | 10.05 | 0.002 | 0.04 | – | – | 6.5 | 0.9 | 25.6 |
| CC(=O)O.CCN(CCc1ccc([N+](=O)[O-])s1)C(=O)CNC(=O)[C@@H](CCCN=C(N)N)NC(=O)[C@@H](N)Cc1ccc(O)cc1 | 6.66 | 1.7 | – | – | – | 6.2 | – | – |
| CC(=O)O.CCN(CCc1ccc(F)cc1)C(=O)CNC(=O)[C@@H](CCCN=C(N)N)NC(=O)[C@@H](N)Cc1ccc(O)cc1 | 7.69 | 0.14 | 1.6 | – | – | 4.5 | 12.3 | 30.8 |
| CC(=O)O.CCN(Cc1ccccc1F)C(=O)CNC(=O)[C@@H](CCCN=C(N)N)NC(=O)[C@@H](N)Cc1ccc(O)cc1 | 6.49 | 1.1 | 31.1 | – | 0 | 8 | – | – |
| CCN(CCc1sccc1[N+](=O)[O-])C(=O)CNC(=O)[C@@H](CCCN=C(N)N)NC(=O)[C@@H](N)Cc1ccc(O)cc1 | 6.84 | – | – | – | – | – | – | – |
| CC(=O)O.CCN(CCc1cccc2ccccc12)C(=O)CNC(=O)[C@@H](CCCN=C(N)N)NC(=O)[C@@H](N)Cc1ccc(O)cc1 | 7.12 | – | 1.4 | 31 | 0 | – | – | – |
| CC(=O)O.CCN(CCc1ccc([N+](=O)[O-])cc1)C(=O)CNC(=O)[C@@H](CCSC)NC(=O)[C@@H](N)Cc1ccc(O)cc1 | 7.39 | 0.87 | – | – | – | 1.1 | – | – |
| CCN(Cc1c(F)c(F)c(F)c(F)c1F)C(=O)CNC(=O)[C@@H](CCCN=C(N)N)NC(=O)[C@@H](N)Cc1ccc(O)cc1 | 6.09 | – | – | – | – | – | – | – |
| CC(=O)O.CCN(CCc1ccccc1[N+](=O)[O-])C(=O)CNC(=O)[C@@H](CCCN=C(N)N)NC(=O)[C@H](Cc1ccc(O)cc1)N=C(N)N | 8.92 | 0.03 | 1.1 | – | – | 8.6 | 52.9 | 76.1 |
| CC(=O)O.CCN(CCc1ccc([N+](=O)[O-])cc1)C(=O)CNC(=O)[C@@H](CCCN=C(N)N)NC(=O)[C@H](Cc1ccc(O)cc1)N=C(N)N | 7.52 | 0.15 | 0.24 | – | – | 9.6 | 19.2 | 10 |
| CC(=O)O.CCN(Cc1ccccc1[N+](=O)[O-])C(=O)CNC(=O)[C@@H](CCCN=C(N)N)NC(=O)[C@H](Cc1ccc(O)cc1)N=C(N)N | 6.61 | 1.1 | 4 | 14 | 0 | 11 | – | – |
| CC(=O)O.CCN(Cc1ccc([N+](=O)[O-])cc1)C(=O)CNC(=O)[C@@H](CCCN=C(N)N)NC(=O)[C@H](Cc1ccc(O)cc1)N=C(N)N | 6.33 | 0.9 | 7.8 | – | – | 4.6 | – | – |
| CC(=O)O.CCN(CCc1ccc([N+](=O)[O-])s1)C(=O)CNC(=O)[C@@H](CCCN=C(N)N)NC(=O)[C@H](Cc1ccc(O)cc1)N=C(N)N | 7.60 | – | 2 | 7 | – | – | – | – |
